According to ChEMBL document CHEMBL3120128, “Evaluation of intestinal permeability of vicenin-2 and lychnopholic acid from Lychnophora salicifolia (Brazilian arnicão) using Caco-2 cells” (J Nat Prod, 2014):

How the values were obtained:
[1] = system: Caco-2; experiment: Cytotoxicity against human Caco2 cells at 50 to 200 uM relative to control; type: cell-based; details: caco-2, 200 µM
How it was run: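 Toxicity judged from TEER of Caco-2 monolayers, measured with an epithelial voltohmmeter before and after exposure. Compared against control monolayers in transport medium without compound.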

[2] = system: Caco-2; experiment: Apparent permeability from basolateral to apical side in human Caco2 cells in HBSS medium at 50 uM by HPLC-DAD analysis; type: ADME, cell-based; details: caco-2, 50 µM
[3] = system: Caco-2; experiment: Apparent permeability from apical to basolateral side in human Caco2 cells in HBSS medium at 50 uM by HPLC-DAD analysis; type: ADME, cell-based; details: caco-2, 50 µM
[4] = system: Caco-2; experiment: Apparent permeability from basolateral to apical side in human Caco2 cells in glucose free medium at 50 uM at pH 6.0 in apical side and pH 7.4 at basolateral side by HPLC-DAD analysis; type: ADME, cell-based; details: caco-2, pH 6, 50 µM
[5] = system: Caco-2; experiment: Apparent permeability from apical to basolateral side in human Caco2 cells in glucose free medium at 50 uM at pH 6.0 in apical side and pH 7.4 at basolateral side by HPLC-DAD analysis; type: ADME, cell-based; details: caco-2, pH 6, 50 µM
[6] = system: Caco-2; experiment: Apparent permeability from basolateral to apical side in human Caco2 cells in glucose free medium at 50 uM at pH 7.4 by HPLC-DAD analysis; type: ADME, cell-based; details: caco-2, pH 7.4, 50 µM
[7] = system: Caco-2; experiment: Apparent permeability from apical to basolateral side in human Caco2 cells in glucose free medium at 50 uM at pH 7.4 by HPLC-DAD analysis; type: ADME, cell-based; details: caco-2, pH 7.4, 50 µM
[8] = system: Caco-2; experiment: Apparent permeability from basolateral to apical side in human Caco2 cells in low glucose medium at 50 uM at pH 7.4 by HPLC-DAD analysis; type: ADME, cell-based; details: caco-2, pH 7.4, 50 µM
[9] = system: Caco-2; experiment: Apparent permeability from apical to basolateral side in human Caco2 cells in low glucose medium at 50 uM at pH 7.4 by HPLC-DAD analysis; type: ADME, cell-based; details: caco-2, pH 7.4, 50 µM
[10] = system: Caco-2; experiment: Apparent permeability from basolateral to apical side in human Caco2 cells in glucose rich medium at 50 to 100 uM at pH 7.4 by HPLC-DAD analysis; type: ADME, cell-based; details: caco-2, pH 7.4, 100 µM
[11] = system: Caco-2; experiment: Apparent permeability from apical to basolateral side in human Caco2 cells in glucose rich medium at 50 to 100 uM at pH 7.4 by HPLC-DAD analysis; type: ADME, cell-based; details: caco-2, pH 7.4, 100 µM
[12] = Lipophilicity, log P of the compound by micellar chromatography; type: physicochemical
[13] = Stability of the compound at 25 degC by HPLC-DAD analysis; type: physicochemical
[14] = system: Caco-2; experiment: Apparent permeability from apical to basolateral side in human Caco2 cells in glucose rich medium at 50 to 100 uM at pH 7.4 by HPLC-DAD analysis; details: caco-2, pH 7.4, 100 µM
[15] = Efflux ratio of apparent permeability from basolateral to apical side to apical to basolateral side in human Caco2 cells at 25 uM at pH 7.4 by HPLC-DAD analysis; type: ADME, cell-based; details: Caco-2, pH 7.4
How it was run: (§1)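 Glucose-rich transport medium (25 mM glucose), pH 7.4 in both apical and basolateral compartments, donor concentration 25 or 50 μM. Papp = (ΔQ/Δt)/(A·C0), from the linear appearance rate on the receiver side. Ratios are calculated as Papp A→B/Papp B→A and Papp B→A/Papp A→B.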

[16] = system: Caco-2; experiment: Efflux ratio of apparent permeability from apical to basolateral side to basolateral to apical side in human Caco2 cells at 25 uM at pH 7.4 by HPLC-DAD analysis; type: ADME, cell-based; details: caco-2, pH 7.4, 25 µM; how it was run: as §1
[17] = Apparent permeability from basolateral to apical side in human Caco2 cells at 25 uM at pH 7.4 by HPLC-DAD analysis; type: ADME, cell-based; details: Caco-2, pH 7.4
[18] = Apparent permeability from apical to basolateral side in human Caco2 cells at 25 uM at pH 7.4 after 30 mins by HPLC-DAD analysis; type: ADME, cell-based; details: Caco-2, pH 7.4
[19] = Efflux ratio of apparent permeability from basolateral to apical side to apical to basolateral side in human Caco2 cells at 50 uM at pH 7.4 by HPLC-DAD analysis; type: ADME, cell-based; details: Caco-2, pH 7.4; how it was run: as §1
[20] = system: Caco-2; experiment: Efflux ratio of apparent permeability from apical to basolateral side to basolateral to apical side in human Caco2 cells at 50 uM at pH 7.4 by HPLC-DAD analysis; type: ADME, cell-based; details: caco-2, pH 7.4, 50 µM; how it was run: as §1
[21] = Apparent permeability from basolateral to apical side in human Caco2 cells at 50 uM at pH 7.4 by HPLC-DAD analysis; type: ADME, cell-based; details: Caco-2, pH 7.4
[22] = Apparent permeability from apical to basolateral side in human Caco2 cells at 50 uM at pH 7.4 after 30 mins by HPLC-DAD analysis; type: ADME, cell-based; details: Caco-2, pH 7.4
[23] = system: Caco-2; experiment: Cellular uptake in human Caco2 cells; type: ADME, cell-based
[24] = system: Caco-2; experiment: Apparent permeability from basolateral to apical side in human Caco2 cells in glucose free medium at 25 uM at pH 6.0 in apical side and pH 7.4 at basolateral side by HPLC-DAD analysis; type: ADME, cell-based; details: caco-2, pH 6, 25 µM
[25] = system: Caco-2; experiment: Apparent permeability from apical to basolateral side in human Caco2 cells in glucose free medium at 25 uM at pH 6.0 in apical side and pH 7.4 at basolateral side by HPLC-DAD analysis; type: ADME, cell-based; details: caco-2, pH 6, 25 µM

O=c1cc(-c2ccc(O)cc2)oc2c([C@@H]3O[C@H](CO)[C@@H](O)[C@H](O)[C@H]3O)c(O)c([C@@H]3O[C@H](CO)[C@@H](O)[C@H](O)[C@H]3O)c(O)c12
Activity [1]: Non-toxic | permeability [2]: impermeable | permeability [3]: impermeable | permeability [4]: impermeable | permeability [5]: impermeable | permeability [6]: impermeable | permeability [7]: impermeable | permeability [8]: impermeable | permeability [9]: impermeable | permeability [10]: impermeable | permeability [11]: impermeable | logP [12]: -4.31 | Stability [13]: 99% | permeability [14]: impermeable

C=C1CC/C=C(/C(=O)O)C[C@H](O)[C@@H]2[C@@H]1CC2(C)C
Activity [1]: Non-toxic | efflux ratio at 25 µM [15]: 0.94 | Ratio [16]: 1.06 | Papp B→A at 25 µM [17]: 4.41 ×10⁻⁶ cm/s | Papp A→B at 0.5 h, 25 µM [18]: 4.68 ×10⁻⁶ cm/s | efflux ratio at 50 µM [19]: 1.02 | Ratio [20]: 0.97 | Papp B→A at 50 µM [21]: 4.17 ×10⁻⁶ cm/s | Papp A→B at 0.5 h, 50 µM [22]: 4.07 ×10⁻⁶ cm/s | Stability [13]: 98%

O=c1cc(-c2ccc(O)cc2)oc2cc(O)cc(O)c12 [APIGENIN]
Drug uptake [23]: Active | permeability [24]: impermeable | permeability [25]: impermeable
